pIC50: −log10 of the molar value. Calls of active or inactive are those of the source. The rule behind the calls is not given here.
What was measured:
[1] = tested on: Proto-oncogene tyrosine-protein kinase receptor Ret (Homo sapiens), P07949 [Y791F]; experiment: Inhibition of RET Y791F mutant at 10 uM
[2] = biological target: Myosin light chain kinase 2, skeletal/cardiac muscle (Homo sapiens) (UniProt Q9H1R3); experiment: Inhibition of MYLK2 at 10 uM
MDA-MB-231 = experiment: Growth inhibition of human MDA-MB-231 cells after 72 hrs by ATPlite assay; format: functional; conditions: MDA-MB-231, 72 h
How it was run: (§1)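 Cells seeded at about 3000 per well, grown 24 h, then given fresh medium and test compound in triplicate at 0.5 to 100µM in DMSO (0.5% final). Exposure 72 h at 37 °C, 5% CO₂. Viability measured by ATPlite luminescence and normalized to DMSO-treated controls. GI50 obtained by curve fitting. HeLa cultured in DMEM/10% FBS; MCF7, MDA-MB-231 and PC3 cultured in RPMI+GlutaMAX/10% FBS.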

HeLa = experiment: Growth inhibition of human HeLa cells after 72 hrs by ATPlite assay; format: functional; how it was run: as §1
[3] = biological target: Vascular endothelial growth factor receptor 3 (Homo sapiens) (UniProt P35916); experiment: Inhibition of FLT4 at 10 uM
[4] = biological target: RAC-alpha serine/threonine-protein kinase (Homo sapiens) (UniProt P31749); experiment: Inhibition of AKT1 by biochemical assay
[5] = biological target: T1, Phosphatidylinositol 4,5-bisphosphate 3-kinase catalytic subunit delta isoform (Homo sapiens, UniProt O00329); experiment: Inhibition of PI3Kdelta; conditions: read-out: I50
T1 sequence (O00329 whole entry): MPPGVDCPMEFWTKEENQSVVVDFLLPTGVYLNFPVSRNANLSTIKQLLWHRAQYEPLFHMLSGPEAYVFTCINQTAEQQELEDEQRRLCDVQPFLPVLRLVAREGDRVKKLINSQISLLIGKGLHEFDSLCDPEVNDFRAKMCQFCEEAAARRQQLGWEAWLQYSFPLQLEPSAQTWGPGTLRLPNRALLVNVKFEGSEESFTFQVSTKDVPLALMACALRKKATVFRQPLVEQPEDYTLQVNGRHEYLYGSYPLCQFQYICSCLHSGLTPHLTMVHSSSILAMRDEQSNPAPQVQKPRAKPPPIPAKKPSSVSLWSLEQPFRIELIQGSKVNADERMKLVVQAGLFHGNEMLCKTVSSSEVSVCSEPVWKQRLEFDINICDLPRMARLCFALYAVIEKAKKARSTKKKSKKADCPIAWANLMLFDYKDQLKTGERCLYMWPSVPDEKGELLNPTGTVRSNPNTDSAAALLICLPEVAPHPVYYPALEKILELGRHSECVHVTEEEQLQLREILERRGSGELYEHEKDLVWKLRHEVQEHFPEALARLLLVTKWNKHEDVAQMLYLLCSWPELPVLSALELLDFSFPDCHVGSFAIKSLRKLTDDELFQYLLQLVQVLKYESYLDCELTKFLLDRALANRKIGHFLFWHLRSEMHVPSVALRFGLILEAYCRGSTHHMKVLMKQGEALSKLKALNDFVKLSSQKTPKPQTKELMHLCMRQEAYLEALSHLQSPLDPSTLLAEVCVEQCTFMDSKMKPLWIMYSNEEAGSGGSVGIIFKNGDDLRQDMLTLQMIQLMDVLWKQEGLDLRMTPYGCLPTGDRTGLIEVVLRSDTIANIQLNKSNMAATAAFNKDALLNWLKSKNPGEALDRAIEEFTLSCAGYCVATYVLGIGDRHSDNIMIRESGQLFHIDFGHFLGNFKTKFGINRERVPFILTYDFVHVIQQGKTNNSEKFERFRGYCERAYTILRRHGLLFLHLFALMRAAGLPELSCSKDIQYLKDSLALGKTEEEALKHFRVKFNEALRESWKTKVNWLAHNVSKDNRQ

[6] = tested on: Leucine-rich repeat serine/threonine-protein kinase 2 (Homo sapiens), Q5S007 [G2019S]; experiment: Inhibition of LRKK2 G2019S mutant at 10 uM
[7] = biological target: Mitogen-activated protein kinase 9 (Homo sapiens) (UniProt P45984); experiment: Inhibition of JNK2 at 10 uM
PC-3 = experiment: Growth inhibition of human PC3 cells after 72 hrs by ATPlite assay; format: functional; conditions: PC-3, 72 h; how it was run: as §1
[8] = biological target: Mitogen-activated protein kinase kinase kinase kinase 4 (Homo sapiens) (UniProt O95819); experiment: Inhibition of MAP4K4 at 10 uM
Chain of Mitogen-activated protein kinase kinase kinase kinase 4 (Homo sapiens) (O95819 2-1239 limits assumed): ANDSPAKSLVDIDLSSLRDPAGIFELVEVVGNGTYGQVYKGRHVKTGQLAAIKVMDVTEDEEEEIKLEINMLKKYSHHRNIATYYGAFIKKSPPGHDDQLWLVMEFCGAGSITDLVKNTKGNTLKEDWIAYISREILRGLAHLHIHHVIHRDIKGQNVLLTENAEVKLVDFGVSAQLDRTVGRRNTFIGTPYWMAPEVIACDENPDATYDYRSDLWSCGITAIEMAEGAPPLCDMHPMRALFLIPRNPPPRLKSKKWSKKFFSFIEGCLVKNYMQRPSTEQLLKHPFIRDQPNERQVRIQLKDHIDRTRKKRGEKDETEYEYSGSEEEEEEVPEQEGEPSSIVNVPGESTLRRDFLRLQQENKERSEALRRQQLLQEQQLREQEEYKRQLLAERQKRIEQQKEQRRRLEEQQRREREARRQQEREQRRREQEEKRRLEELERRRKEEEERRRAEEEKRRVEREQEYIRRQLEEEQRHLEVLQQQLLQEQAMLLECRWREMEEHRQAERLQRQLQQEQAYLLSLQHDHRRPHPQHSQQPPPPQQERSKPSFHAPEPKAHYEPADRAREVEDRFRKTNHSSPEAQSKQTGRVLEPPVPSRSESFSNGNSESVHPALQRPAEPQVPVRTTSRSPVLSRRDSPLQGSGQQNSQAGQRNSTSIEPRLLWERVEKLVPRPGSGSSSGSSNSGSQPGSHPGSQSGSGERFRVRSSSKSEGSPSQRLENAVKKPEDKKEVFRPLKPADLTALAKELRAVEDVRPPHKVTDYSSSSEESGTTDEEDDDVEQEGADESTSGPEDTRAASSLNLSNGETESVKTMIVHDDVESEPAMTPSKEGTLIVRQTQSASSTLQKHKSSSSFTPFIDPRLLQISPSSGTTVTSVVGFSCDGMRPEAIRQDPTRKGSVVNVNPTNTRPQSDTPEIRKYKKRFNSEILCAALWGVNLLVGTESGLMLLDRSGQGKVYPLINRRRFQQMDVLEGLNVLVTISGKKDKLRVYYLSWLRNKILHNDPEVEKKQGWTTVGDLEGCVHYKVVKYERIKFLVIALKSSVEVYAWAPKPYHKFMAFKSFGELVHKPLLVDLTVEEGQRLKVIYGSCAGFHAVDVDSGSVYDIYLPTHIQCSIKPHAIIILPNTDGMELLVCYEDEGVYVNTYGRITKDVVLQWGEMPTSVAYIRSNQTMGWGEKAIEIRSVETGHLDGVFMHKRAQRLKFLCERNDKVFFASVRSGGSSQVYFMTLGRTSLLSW

[9] = biological target: BDNF/NT-3 growth factors receptor (Homo sapiens) (UniProt Q16620); experiment: Inhibition of NTRK2 at 10 uM
[10] = biological target: Serine/threonine-protein kinase haspin (Homo sapiens) (UniProt Q8TF76); experiment: Inhibition of GSG2 at 10 uM
[11] = biological target: Vascular endothelial growth factor receptor 2 (Homo sapiens) (UniProt P35968); experiment: Inhibition of KDR at 10 uM
Chain of Vascular endothelial growth factor receptor 2 (Homo sapiens) (P35968 whole entry): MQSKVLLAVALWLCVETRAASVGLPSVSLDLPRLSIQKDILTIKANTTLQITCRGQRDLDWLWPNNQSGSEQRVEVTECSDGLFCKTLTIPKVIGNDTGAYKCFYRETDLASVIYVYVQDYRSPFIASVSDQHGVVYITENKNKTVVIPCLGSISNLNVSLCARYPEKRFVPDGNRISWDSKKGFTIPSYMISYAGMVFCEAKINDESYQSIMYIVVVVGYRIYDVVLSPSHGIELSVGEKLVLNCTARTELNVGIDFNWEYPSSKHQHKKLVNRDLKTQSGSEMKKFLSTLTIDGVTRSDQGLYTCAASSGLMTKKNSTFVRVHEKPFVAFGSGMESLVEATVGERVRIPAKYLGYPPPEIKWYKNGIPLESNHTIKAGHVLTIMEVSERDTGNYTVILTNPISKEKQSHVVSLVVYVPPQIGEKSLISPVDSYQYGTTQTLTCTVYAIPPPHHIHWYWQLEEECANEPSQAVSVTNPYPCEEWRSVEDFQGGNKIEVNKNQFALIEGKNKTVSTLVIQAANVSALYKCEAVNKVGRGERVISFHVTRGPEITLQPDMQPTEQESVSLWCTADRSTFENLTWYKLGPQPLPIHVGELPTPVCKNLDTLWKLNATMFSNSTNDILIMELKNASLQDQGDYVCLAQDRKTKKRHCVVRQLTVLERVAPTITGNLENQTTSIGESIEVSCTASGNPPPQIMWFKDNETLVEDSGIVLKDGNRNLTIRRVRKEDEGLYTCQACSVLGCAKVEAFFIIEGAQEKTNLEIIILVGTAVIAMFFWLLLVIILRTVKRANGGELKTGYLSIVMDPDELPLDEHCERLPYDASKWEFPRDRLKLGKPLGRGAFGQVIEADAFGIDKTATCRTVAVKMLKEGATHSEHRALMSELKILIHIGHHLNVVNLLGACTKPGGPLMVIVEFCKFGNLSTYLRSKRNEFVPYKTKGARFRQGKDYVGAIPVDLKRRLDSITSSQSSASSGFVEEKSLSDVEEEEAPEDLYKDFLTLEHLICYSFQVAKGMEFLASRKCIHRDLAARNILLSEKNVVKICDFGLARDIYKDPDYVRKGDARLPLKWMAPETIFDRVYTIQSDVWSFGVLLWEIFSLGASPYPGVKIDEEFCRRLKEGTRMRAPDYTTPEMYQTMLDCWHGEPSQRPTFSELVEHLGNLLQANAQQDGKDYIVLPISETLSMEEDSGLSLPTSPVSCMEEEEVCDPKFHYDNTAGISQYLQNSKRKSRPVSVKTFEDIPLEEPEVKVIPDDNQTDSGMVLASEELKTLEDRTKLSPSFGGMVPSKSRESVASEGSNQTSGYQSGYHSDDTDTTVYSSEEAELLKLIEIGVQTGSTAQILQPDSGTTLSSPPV

[12] = biological target: Leucine-rich repeat serine/threonine-protein kinase 2 (Homo sapiens) (UniProt Q5S007); experiment: Inhibition of LRKK2 at 10 uM
[13] = biological target: Dual specificity protein kinase CLK2 (Homo sapiens) (UniProt P49760); experiment: Inhibition of CLK2 at 10 uM
[14] = biological target: Muscle, skeletal receptor tyrosine-protein kinase (Homo sapiens) (UniProt O15146); experiment: Inhibition of MUSK at 10 uM
[15] = biological target: Cyclin-dependent kinase 5/CDK5 activator 1 (Homo sapiens) (UniProt Q00535+Q15078); experiment: Inhibition of CDK5/P25 at 10 uM; format: protein-complex assay
Chain of Cyclin-dependent kinase 5/CDK5 activator 1 (Homo sapiens) (Q00535 whole entry): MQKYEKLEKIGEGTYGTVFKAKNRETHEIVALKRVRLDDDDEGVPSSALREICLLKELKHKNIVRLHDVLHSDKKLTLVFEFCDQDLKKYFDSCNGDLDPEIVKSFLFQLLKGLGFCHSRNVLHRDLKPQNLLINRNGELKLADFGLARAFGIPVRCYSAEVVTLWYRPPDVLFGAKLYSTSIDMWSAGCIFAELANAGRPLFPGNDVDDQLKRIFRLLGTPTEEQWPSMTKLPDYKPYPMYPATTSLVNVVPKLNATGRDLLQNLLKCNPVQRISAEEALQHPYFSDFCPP
Chain of Cyclin-dependent kinase 5/CDK5 activator 1 (Homo sapiens) (Q15078 99-307 partner limits assumed): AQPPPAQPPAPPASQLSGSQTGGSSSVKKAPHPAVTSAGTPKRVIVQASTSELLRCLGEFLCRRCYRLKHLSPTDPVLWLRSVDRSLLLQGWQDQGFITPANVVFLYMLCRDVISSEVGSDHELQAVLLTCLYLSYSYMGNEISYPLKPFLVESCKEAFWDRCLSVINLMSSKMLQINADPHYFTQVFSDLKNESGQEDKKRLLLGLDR

[16] = biological target: Serine/threonine-protein kinase Sgk1 (Homo sapiens) (UniProt O00141); experiment: Inhibition of SGK1 at 10 uM
[17] = biological target: High affinity nerve growth factor receptor (Homo sapiens) (UniProt P04629); experiment: Inhibition of NTRK1 at 10 uM
Chain of High affinity nerve growth factor receptor (Homo sapiens) (P04629 33-796 limits assumed): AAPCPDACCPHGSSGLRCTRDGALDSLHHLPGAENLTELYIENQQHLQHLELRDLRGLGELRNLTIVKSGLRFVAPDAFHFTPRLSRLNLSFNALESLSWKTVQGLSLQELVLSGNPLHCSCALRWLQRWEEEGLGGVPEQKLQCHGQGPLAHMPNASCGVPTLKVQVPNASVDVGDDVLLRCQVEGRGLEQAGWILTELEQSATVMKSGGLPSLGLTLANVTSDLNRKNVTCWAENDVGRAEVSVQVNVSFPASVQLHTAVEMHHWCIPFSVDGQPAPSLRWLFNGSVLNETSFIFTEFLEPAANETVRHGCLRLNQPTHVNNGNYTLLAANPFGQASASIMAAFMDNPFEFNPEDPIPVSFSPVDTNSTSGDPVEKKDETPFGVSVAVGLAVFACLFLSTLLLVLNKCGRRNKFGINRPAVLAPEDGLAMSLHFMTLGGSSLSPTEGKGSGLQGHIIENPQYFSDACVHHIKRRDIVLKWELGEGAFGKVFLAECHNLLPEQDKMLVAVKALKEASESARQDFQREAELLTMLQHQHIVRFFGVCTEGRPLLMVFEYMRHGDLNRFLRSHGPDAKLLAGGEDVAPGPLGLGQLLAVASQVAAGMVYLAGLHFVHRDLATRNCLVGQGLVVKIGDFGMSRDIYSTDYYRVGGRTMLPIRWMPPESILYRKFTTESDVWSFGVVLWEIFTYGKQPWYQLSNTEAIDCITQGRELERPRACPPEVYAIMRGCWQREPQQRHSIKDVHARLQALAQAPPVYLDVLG

[18] = biological target: Phosphatidylinositol 4,5-bisphosphate 3-kinase catalytic subunit gamma isoform (Homo sapiens, UniProt P48736); experiment: Inhibition of PI3Kgamma
Chain of Phosphatidylinositol 4,5-bisphosphate 3-kinase catalytic subunit gamma isoform (P48736 whole entry, canonical isoform): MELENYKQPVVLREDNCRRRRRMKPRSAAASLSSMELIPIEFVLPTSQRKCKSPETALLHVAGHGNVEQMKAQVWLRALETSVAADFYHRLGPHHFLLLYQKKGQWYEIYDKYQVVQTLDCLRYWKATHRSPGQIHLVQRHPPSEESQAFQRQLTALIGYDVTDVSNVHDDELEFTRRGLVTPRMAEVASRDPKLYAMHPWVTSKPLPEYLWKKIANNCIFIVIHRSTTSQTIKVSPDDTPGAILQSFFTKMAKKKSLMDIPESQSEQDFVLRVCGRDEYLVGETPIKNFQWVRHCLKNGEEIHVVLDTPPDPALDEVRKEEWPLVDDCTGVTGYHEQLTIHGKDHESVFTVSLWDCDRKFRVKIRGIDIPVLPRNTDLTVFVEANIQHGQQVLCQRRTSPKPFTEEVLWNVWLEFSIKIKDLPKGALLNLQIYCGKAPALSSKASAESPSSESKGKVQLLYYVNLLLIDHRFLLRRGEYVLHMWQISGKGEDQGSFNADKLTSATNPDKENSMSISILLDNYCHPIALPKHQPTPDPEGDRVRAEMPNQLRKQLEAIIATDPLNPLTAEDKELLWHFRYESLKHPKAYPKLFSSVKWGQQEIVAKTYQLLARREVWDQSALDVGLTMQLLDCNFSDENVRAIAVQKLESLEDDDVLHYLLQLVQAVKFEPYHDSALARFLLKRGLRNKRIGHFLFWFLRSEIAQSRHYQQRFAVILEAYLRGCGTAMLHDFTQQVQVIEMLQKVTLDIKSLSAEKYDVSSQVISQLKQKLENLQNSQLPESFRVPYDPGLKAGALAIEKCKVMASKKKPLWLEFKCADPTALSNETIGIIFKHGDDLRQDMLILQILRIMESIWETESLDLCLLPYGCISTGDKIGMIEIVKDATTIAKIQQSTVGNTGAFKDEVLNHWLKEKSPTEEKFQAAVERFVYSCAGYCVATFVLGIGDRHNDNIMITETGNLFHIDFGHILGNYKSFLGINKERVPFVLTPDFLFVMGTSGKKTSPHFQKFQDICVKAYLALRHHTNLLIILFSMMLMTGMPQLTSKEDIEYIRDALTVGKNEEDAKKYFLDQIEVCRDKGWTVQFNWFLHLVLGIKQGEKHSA

[19] = tested on: Platelet-derived growth factor receptor alpha (Homo sapiens), P16234 [V561D]; experiment: Inhibition of PDGFRA V561D mutant at 10 uM

C(#Cc1n[nH]c2ccccc12)c1ccncc1
inhibition [1]: > 50%
inhibition [2]: > 50%
GI50 (MDA-MB-231): 7.84 µM
GI50 (HeLa): 2.53 µM
inhibition [3]: > 50%
inhibition [4]: inactive
pIC50 [5]: 4.41
inhibition [6]: > 50%
inhibition [7]: > 50%
GI50 (PC-3): 2.43 µM
inhibition [8]: > 50%
inhibition [9]: > 50%
inhibition [10]: > 50%
inhibition [11]: > 50%
inhibition [12]: > 50%
inhibition [13]: > 50%
inhibition [14]: > 50%
inhibition [15]: > 50%
inhibition [16]: > 50%
inhibition [17]: > 50%
pIC50 [18]: 4.40
inhibition [19]: > 50%
